Runt-CBFb FRET = Runt domain-CBFb interaction inhibition; AID 1496; inhibition, % at 20 µM; Cerulean-Runt/Venus-CBFb FRET ratio 530/480, 1 h; Q01196+Q13951; 220,000 compounds, 0.46% hits;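 active = inhibition over about 50% at 20 µM in the single-dose screen, limit read from the data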;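 also: 0% = DMSO wells and 100% = excess unlabeled CBFb competitor control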
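Reagent – Venus-CBFb binding partner, 100 nM · Assay system – Cerulean-tagged RUNX1 Runt domain (FRET donor) fusion protein · Input – 100 nM per protein · Incubation – two 1 h room-temperature incubations shielded from light · Measured by – FRET fluorescence · Medium – Tris buffer pH 7.5 with salts and BSA · Benchmarks – unlabeled CBFb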
Runt-SMMHC FRET = Runt domain-CBFb-SMMHC interaction inhibition; Q01196+Q13951; Cerulean-Runt/Venus-CBFb-SMMHC FRET ratio 530/480, 1 h; inhibition, % at 20 µM; 220,000 compounds, 0.74% hits;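 active = mean inhibition across duplicate retests at 20 µM reaching about 50%, limit read from the data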;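 also: 0% = DMSO wells and 100% = wells with excess untagged CBFb-SMMHC; inhibitors lower the FRET ratio by blocking Runt binding to CBFb-SMMHC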
LANA-H2B inh = blocks KSHV LANA binding to histone H2A/H2B | cell-free LANA-H2A/H2B peptide, fluorescence polarization | AID 2629 | Q9QR71 | 320,000 compounds, 0.6% hits | inhibition, % (concentration not given with the values); in the data active = inhibition mostly above about 10%, no sharp cut-off; inactive = mostly below about 6.7%
RanGTP-Impb inh = disruptors of Ran-importin-beta complex formation – biochemical, FRET, CFP-Ran, YFP-importin-beta, homogeneous, primary screen; cell-free CFP-Ran/YFP-importin-beta FRET ratio; inhibition, % (no concentration beside the values); 300,000 compounds, 1.1% hits; AID 2216;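 active = more than half of the replicate wells show a fall in the fluorescence ratio signal beyond about 16%, limit read from the data, passing the limit was not always enough; inconclusive = exactly half of the replicate wells pass the set limit; inactive = fewer than half of replicates pass the limit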;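 also: 0% = DMSO wells and 100% = Ran loaded with GDP instead of GTP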
EBV gp42 block = EBV gp42 inhibition. Q1HVG2. Fluorescence polarization binding assay, mP read-out. inhibition, % (tested at 21.74 µM). 220,000 compounds, 0.42% hits. AID 1085; in the data active = inhibition above about 50%
MEX-5 binding = C. elegans MEX-5 TCR-2 RNA binding activity; Q9XUB2; MEX-5/FITC-TCR2 RNA binding, fluorescence polarization; stronger effect = lower value; activity score (negative = inhibition of binding), % at 10 µM; 300,000 compounds, 0.38% hits; AID 1832;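 active = inhibition past about -25% in most replicates, and total fluorescence under double the plate's negative control median, limit read from the data; inconclusive = replicates evenly split on the limit, or fluorescence at least double controls; inactive = too little inhibition in most replicates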;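 also: 0% = DMSO and -100% = 5 µM competing unlabeled TCR2 RNA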
Target sequence (Q9XUB2 whole entry, looked up): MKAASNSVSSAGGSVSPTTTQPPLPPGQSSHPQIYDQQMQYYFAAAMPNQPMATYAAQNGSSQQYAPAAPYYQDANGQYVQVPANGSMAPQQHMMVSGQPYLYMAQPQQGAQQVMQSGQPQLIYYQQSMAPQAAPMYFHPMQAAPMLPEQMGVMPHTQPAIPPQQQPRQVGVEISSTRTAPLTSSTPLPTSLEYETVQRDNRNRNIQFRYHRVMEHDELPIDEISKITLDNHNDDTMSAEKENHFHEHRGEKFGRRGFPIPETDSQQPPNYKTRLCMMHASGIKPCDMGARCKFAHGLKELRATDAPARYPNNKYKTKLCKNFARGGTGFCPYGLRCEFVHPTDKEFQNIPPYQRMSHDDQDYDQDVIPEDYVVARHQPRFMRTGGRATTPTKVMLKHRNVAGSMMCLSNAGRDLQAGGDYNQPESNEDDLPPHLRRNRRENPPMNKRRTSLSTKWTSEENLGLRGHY
* hit, by the source's call. The list is not random: actives were taken first. Their share in the collection is about 2.4%.

Cc1ccc(CNC(=O)C2=NNC(=O)CC2)cc1 was read as Runt-CBFb FRET -1, Runt-SMMHC FRET 2, LANA-H2B inh -3, RanGTP-Impb inh 0, EBV gp42 block -11 and MEX-5 binding 1.
Screening O=c1[nH]c(CSc2ncccn2)nc2c1cnn2-c1ccccc1 returned Runt-CBFb FRET -1, Runt-SMMHC FRET -7, LANA-H2B inh 8, RanGTP-Impb inh -3, EBV gp42 block 1 and MEX-5 binding -26*.
For O=S(=O)(Nc1nc2ccccc2nc1NCc1ccco1)c1ccc(Cl)cc1 the results were Runt-CBFb FRET 1, Runt-SMMHC FRET -3, LANA-H2B inh -3, RanGTP-Impb inh -3, EBV gp42 block 32 and MEX-5 binding 4.
Screening CN(C(=O)CS(=O)(=O)c1cn(CC(=O)N2CCOCC2)c2ccccc12)c1ccccc1 returned Runt-CBFb FRET -1, Runt-SMMHC FRET 2, LANA-H2B inh 34*, RanGTP-Impb inh 6, EBV gp42 block -5 and MEX-5 binding 0.
Screening N=c1c(S(=O)(=O)c2ccc(Cl)cc2)cc2c(=O)n3ccccc3nc2n1C1CCCC1 returned LANA-H2B inh 7, RanGTP-Impb inh 132* and MEX-5 binding -35*.
Screening NS(=O)(=O)c1cccc(NC(=O)COC(=O)Cn2cc(C(F)(F)F)ccc2=O)c1 returned LANA-H2B inh 3.
`O=C(/C=C/c1c[nH]c2ccccc12)c1cccc2ccccc12` gave Runt-CBFb FRET 20, Runt-SMMHC FRET 8, LANA-H2B inh 3, RanGTP-Impb inh 17*, EBV gp42 block 1 and MEX-5 binding 3.
COc1ccc(Nc2c3c(nc4ccccc24)CCC3)cc1 was read as LANA-H2B inh -10, RanGTP-Impb inh 8 and MEX-5 binding 0.
For CCC(=O)NC1=C(Cl)C(=O)C(NC(=O)CC)=C(Cl)C1=O the results were Runt-CBFb FRET 17, Runt-SMMHC FRET 95* and EBV gp42 block -16.
For O=c1cc(-c2ccc([N+](=O)[O-])cc2)nc2cc(-c3ccc(Cl)cc3)[nH]n12 the results were Runt-CBFb FRET 0, Runt-SMMHC FRET -11 and EBV gp42 block 83*.
`CCOC(=O)N1CC=C2C(C#N)=C(N)C(C#N)(C#N)[C@H](c3ccc(OC(C)C)c(OCC)c3)[C@H]2C1` gave Runt-CBFb FRET -3, Runt-SMMHC FRET 2, LANA-H2B inh 8, RanGTP-Impb inh 2, EBV gp42 block 3 and MEX-5 binding -6.
Screening Cc1cc(=O)[nH]c(-c2cccnc2)n1 returned Runt-CBFb FRET -1, Runt-SMMHC FRET -5, LANA-H2B inh 2, RanGTP-Impb inh 22*, EBV gp42 block -2 and MEX-5 binding -1.
Screening Cc1ccc(S(=O)(=O)n2cnc3cc([N+](=O)[O-])ccc32)c(C)c1 returned Runt-CBFb FRET -2, Runt-SMMHC FRET 1, LANA-H2B inh -3, RanGTP-Impb inh 0, EBV gp42 block -17 and MEX-5 binding 2.
Cc1c(C#N)c(=O)oc2ccc3ccccc3c12 was read as Runt-CBFb FRET 71*, Runt-SMMHC FRET 97*, LANA-H2B inh 1, RanGTP-Impb inh 1, EBV gp42 block -14 and MEX-5 binding -3.
For Cc1cccc(NC(=O)CCC(=O)Nc2nnc(C(F)(F)F)s2)c1 the results were Runt-CBFb FRET 0, Runt-SMMHC FRET 2, LANA-H2B inh -3, RanGTP-Impb inh 4, EBV gp42 block 2 and MEX-5 binding 1.
For O=C(CN1C(=O)/C(=C2\SC(=S)N(C3CCS(=O)(=O)C3)C2=O)c2ccccc21)Nc1ccccc1 (stereo not drawn) the results were Runt-CBFb FRET 11, Runt-SMMHC FRET -7, LANA-H2B inh 5 and EBV gp42 block 43.
`O=C(N/N=C/c1cnc(N2CCCCC2)s1)c1ccc(Cl)cc1` gave Runt-CBFb FRET -2, Runt-SMMHC FRET 3, LANA-H2B inh 6, RanGTP-Impb inh -2, EBV gp42 block -4 and MEX-5 binding -1.
`O=C(Cn1c(=O)c(=O)n(Cc2ccccc2)c2ccc(Cl)cc21)Nc1cccc(F)c1` gave Runt-CBFb FRET -2, Runt-SMMHC FRET 2, LANA-H2B inh 0, RanGTP-Impb inh -1, EBV gp42 block -19 and MEX-5 binding -5.
Screening Cc1cc(C=C2C(=O)c3ccccc3C2=O)c(C)n1-c1ccc(C(=O)O)cc1 returned Runt-CBFb FRET 8, Runt-SMMHC FRET 2, LANA-H2B inh -3, RanGTP-Impb inh 4, EBV gp42 block 0 and MEX-5 binding -2.
COc1ccc(NC(=O)NNc2cc(N3CCOCC3)nc(N3CCOCC3)n2)cc1 was read as Runt-CBFb FRET 2, Runt-SMMHC FRET 4, LANA-H2B inh 0, RanGTP-Impb inh 66*, EBV gp42 block -15 and MEX-5 binding -2.
Screening Nc1c(C(=O)OCC2CCCO2)c2nc3ccccc3nc2n1C1CCCC1 (stereo not drawn) returned Runt-CBFb FRET 33, Runt-SMMHC FRET 85*, LANA-H2B inh 2, RanGTP-Impb inh 13 and MEX-5 binding -1.
For COc1ccc(C2C(C(C)=O)=C(C)N=c3s/c(=C\c4cc(C)n(C)c4C)c(=O)n32)c(OC)c1 (stereo not drawn) the results were Runt-CBFb FRET -72, Runt-SMMHC FRET inactive, LANA-H2B inh 0, RanGTP-Impb inh -136, EBV gp42 block 92* and MEX-5 binding -38*.
`Cc1ccc(S(=O)(=O)N(CCCO)CC(O)CON=C2c3ccccc3-c3ccccc32)cc1` (stereo not drawn) gave Runt-CBFb FRET -1, Runt-SMMHC FRET -3, LANA-H2B inh 2, RanGTP-Impb inh 2, EBV gp42 block -19 and MEX-5 binding 0.
For Cc1ccc2sc(NC(=O)CSc3nc(C)cc(C)c3C#N)nc2c1 the results were Runt-CBFb FRET 12, Runt-SMMHC FRET 56*, LANA-H2B inh -1, RanGTP-Impb inh 8, EBV gp42 block -4 and MEX-5 binding 1.
Screening CCn1cc(C(=O)OCC(=O)c2cc(C)n(-c3cccc(C(F)(F)F)c3)c2C)c(=O)c2ccc(C)nc21 returned Runt-CBFb FRET -4, Runt-SMMHC FRET -1, LANA-H2B inh 54*, RanGTP-Impb inh -1, EBV gp42 block -40 and MEX-5 binding 0.
COc1cccc(CN(C)Cc2cc(=O)oc3cc(O)c(Cl)cc23)c1 was read as LANA-H2B inh -3, RanGTP-Impb inh 77* and MEX-5 binding -2.
`CCN(CC(=O)Nc1ccc(NC(C)=O)cc1)C(=O)c1cc(-c2ccccc2)nn1-c1ccccc1` gave LANA-H2B inh -2, RanGTP-Impb inh 1 and MEX-5 binding 1.
For COc1cc(-c2onc3ccc(Br)cc23)cc(OC)c1OC the results were Runt-CBFb FRET 67*, Runt-SMMHC FRET 111*, LANA-H2B inh 3, RanGTP-Impb inh 10, EBV gp42 block 9 and MEX-5 binding 2.
For CCC(=O)Nc1ccc(NC(=O)CSc2nc3c(c(=O)n(C)c(=O)n3C)n2CC)cc1 the results were LANA-H2B inh -10, RanGTP-Impb inh 3 and MEX-5 binding 1.

Source: PubChem BioAssay (several laboratories)
